Results from ChEMBL document CHEMBL5724801, “EUbOPEN Chemogenomics Library - Multiplex” (2024).
Where “and” joins values, the source holds several entries; their conditions need not be identical. Equal entries are not always repeated.

System: Fibroblast
Assay: Multiplex assay against human fibroblast
Format: toxicity, cell-based
Outline: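 Compound was added to live cells that had been stained at seeding with Hoechst33342, BioTracker Green Microtubule Cytoskeleton Dye, MitoTracker Red and Annexin V Alexa Fluor 680, and imaging followed on a CQ1 microscope at 37°C and 5% CO2. CellPathfinder machine-learning gating divided cells into Hoechst high-intensity objects or normal cells, normal cells into healthy, pyknosed or fragmented nuclei, and pyknosed cells into mitotic or apoptotic. Tubulin, mitochondrial-mass and membrane-permeability phenotypes are per cents of healthy-nucleus cells.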

[1] = 12 h, 1 µM, compound concentration 1 uM
[2] = 12 h, 10 µM, compound concentration 10 uM
[3] = 24 h, 1 µM, compound concentration 1 uM
[4] = 24 h, 10 µM, compound concentration 10 uM
[5] = 48 h, 1 µM, compound concentration 1 uM
[6] = 48 h, 10 µM, compound concentration 10 uM

Q: How did the “Population Apoptotic (%)” value [1] turn out when `CCCCC(=O)N(Cc1ccc(-c2ccccc2-c2nnn[nH]2)cc1)[C@H](C(=O)O)C(C)C` was run?
A: 45% and 44%

Q: What about the “Population Fragmented Nuclei (%)” value [1] of the same compound?
A: 9% and 21%

Q: And the “Population Healthy Nuclei (%)” value [1]?
A: 74% and 54%

Q: What about the “Population Hoechst High Intensity Objects (%)” value [1] of the same compound?
A: 4% and 3%

Q: And the “Population Membrane Permeable-Phenotype (%)” value [1]?
A: 0% and 8%

Q: And the “Population Mitochondria Different-Phenotype (%)” value [1]?
A: 0% and 6%

Q: What about the “Population Mitotic Cells (%)” value [1] of the same compound?
A: 54% and 55%

Q: And the “Population Normal (%)” value [1]?
A: 95% and 96%

Q: What about the “Population Pyknosed Nuclei (%)” value [1] of the same compound?
A: 16% and 24%

Q: What about the “Population Tubulin-Different-Phenotype (%)” value [1] of the same compound?
A: 20% and 36%

Q: And the “Total Cell Count” value [1]?
A: 143 and 156

Q: What about the “Population Apoptotic (%)” value [2] of the same compound?
A: 37%

Q: What about the “Population Fragmented Nuclei (%)” value [2] of the same compound?
A: 20% and 27%

Q: And the “Population Healthy Nuclei (%)” value [2]?
A: 56% and 42%

Q: And the “Population Hoechst High Intensity Objects (%)” value [2]?
A: 0% and 3%

Q: And the “Population Membrane Permeable-Phenotype (%)” value [2]?
A: 3% and 11%

Q: What about the “Population Mitochondria Different-Phenotype (%)” value [2] of the same compound?
A: 3% and 11%

Q: What about the “Population Mitotic Cells (%)” value [2] of the same compound?
A: 62%

Q: And the “Population Normal (%)” value [2]?
A: 100% and 96%

Q: What about the “Population Pyknosed Nuclei (%)” value [2] of the same compound?
A: 22% and 29%

Q: And the “Population Tubulin-Different-Phenotype (%)” value [2]?
A: 23% and 51%

Q: What about the “Total Cell Count” value [2] of the same compound?
A: 106 and 130

Q: What about the “Population Apoptotic (%)” value [3] of the same compound?
A: 66% and 38%

Q: And the “Population Fragmented Nuclei (%)” value [3]?
A: 15% and 21%

Q: And the “Population Healthy Nuclei (%)” value [3]?
A: 70% and 52%

Q: What about the “Population Hoechst High Intensity Objects (%)” value [3] of the same compound?
A: 0% and 2%

Q: What about the “Population Membrane Permeable-Phenotype (%)” value [3] of the same compound?
A: 1% and 2%

Q: And the “Population Mitochondria Different-Phenotype (%)” value [3]?
A: 2% and 1%

Q: What about the “Population Mitotic Cells (%)” value [3] of the same compound?
A: 33% and 61%

Q: And the “Population Normal (%)” value [3]?
A: 99% and 97%

Q: What about the “Population Pyknosed Nuclei (%)” value [3] of the same compound?
A: 14% and 25%

Q: And the “Population Tubulin-Different-Phenotype (%)” value [3]?
A: 17% and 25%

Q: What about the “Total Cell Count” value [3] of the same compound?
A: 146 and 145

Q: What about the “Population Apoptotic (%)” value [4] of the same compound?
A: 48% and 35%

Q: What about the “Population Fragmented Nuclei (%)” value [4] of the same compound?
A: 18% and 25%

Q: What about the “Population Healthy Nuclei (%)” value [4] of the same compound?
A: 56% and 44%

Q: And the “Population Hoechst High Intensity Objects (%)” value [4]?
A: 2% and 4%

Q: What about the “Population Membrane Permeable-Phenotype (%)” value [4] of the same compound?
A: 0% and 9%

Q: What about the “Population Mitochondria Different-Phenotype (%)” value [4] of the same compound?
A: 1% and 10%

Q: And the “Population Mitotic Cells (%)” value [4]?
A: 51% and 64%

Q: What about the “Population Normal (%)” value [4] of the same compound?
A: 97% and 95%

Q: What about the “Population Pyknosed Nuclei (%)” value [4] of the same compound?
A: 25% and 29%

Q: And the “Population Tubulin-Different-Phenotype (%)” value [4]?
A: 31% and 65%

Q: What about the “Total Cell Count” value [4] of the same compound?
A: 110 and 130

Q: What about the “Population Apoptotic (%)” value [5] of the same compound?
A: 80% and 40%

Q: What about the “Population Fragmented Nuclei (%)” value [5] of the same compound?
A: 18% and 27%

Q: What about the “Population Healthy Nuclei (%)” value [5] of the same compound?
A: 71% and 51%

Q: What about the “Population Hoechst High Intensity Objects (%)” value [5] of the same compound?
A: 6% and 3%

Q: And the “Population Membrane Permeable-Phenotype (%)” value [5]?
A: 0% and 1%

Q: What about the “Population Mitochondria Different-Phenotype (%)” value [5] of the same compound?
A: 1% and 3%

Q: And the “Population Mitotic Cells (%)” value [5]?
A: 20% and 59%

Q: What about the “Population Normal (%)” value [5] of the same compound?
A: 93% and 96%

Q: And the “Population Pyknosed Nuclei (%)” value [5]?
A: 10% and 21%

Q: And the “Population Tubulin-Different-Phenotype (%)” value [5]?
A: 17% and 33%

Q: What about the “Total Cell Count” value [5] of the same compound?
A: 153 and 155

Q: And the “Population Apoptotic (%)” value [6]?
A: 64% and 57%

Q: What about the “Population Fragmented Nuclei (%)” value [6] of the same compound?
A: 28% and 39%

Q: And the “Population Healthy Nuclei (%)” value [6]?
A: 56% and 39%

Q: And the “Population Hoechst High Intensity Objects (%)” value [6]?
A: 4%

Q: What about the “Population Membrane Permeable-Phenotype (%)” value [6] of the same compound?
A: 0% and 7%

Q: And the “Population Mitochondria Different-Phenotype (%)” value [6]?
A: 5%

Q: And the “Population Mitotic Cells (%)” value [6]?
A: 35% and 42%

Q: What about the “Population Normal (%)” value [6] of the same compound?
A: 95%

Q: What about the “Population Pyknosed Nuclei (%)” value [6] of the same compound?
A: 15% and 20%

Q: And the “Population Tubulin-Different-Phenotype (%)” value [6]?
A: 30% and 69%

Q: And the “Total Cell Count” value [6]?
A: 112 and 141
